Compound activity from PubChem BioAssay.
SENP7 inh: SENP7 protease inhibitors, primary screen, biochemical, luminescence, uHTS; Sentrin-specific protease 7 (Homo sapiens), Q9BQF6; recombinant SENP7, Z-RLRGG-aminoluciferin luminescence, 40 min; inhibition, % at 5 µM; 330,000 tested, 1.5% active; AID 434973, 2010;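 active = inhibition above about 50% at the single test dose, limit read from the data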;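 note: plate controls were DMSO with enzyme for no effect and no enzyme buffer wells for full effect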
SENP8 block-1: human SENP8 protease inhibitors, primary screen, biochemical, fluorescence, Nedd8 protein substrate, uHTS; Sentrin-specific protease 8 (Homo sapiens), Q96LD8; recombinant SENP8; inhibition, % at 20 µM; 360,000 tested, 0.64% active; AID 602440, 2012; in the data active = inhibition mostly above about 40%, no sharp cut-off; inactive = mostly below about 27%
Target sequence (Q96LD8 whole entry, looked up): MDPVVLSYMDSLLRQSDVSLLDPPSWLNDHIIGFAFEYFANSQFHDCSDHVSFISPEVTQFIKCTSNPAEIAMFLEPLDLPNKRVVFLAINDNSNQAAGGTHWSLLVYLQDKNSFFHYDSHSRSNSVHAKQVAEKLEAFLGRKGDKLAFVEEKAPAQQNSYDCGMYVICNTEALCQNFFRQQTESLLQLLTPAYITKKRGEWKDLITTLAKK
SENP6 block: SENP6 protease inhibitors, primary screen, biochemical, luminescence, uHTS | AID 2599, 2010 | inhibition, % at 10 µM | Recombinant SENP6 catalytic domain, aminoluciferin luminescence | Sentrin-specific protease 6 (Homo sapiens), Q9GZR1 | 330,000 tested, 1.8% active;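 active = inhibition above about 50% at the single tested dose, limit read from the data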;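 note: plate controls were DMSO wells with enzyme for no effect and DMSO wells lacking enzyme for full effect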
SENP8 block-2: SENP8 protease inhibitors, primary screen, biochemical, luminescence | Sentrin-specific protease 8 (Homo sapiens), Q96LD8 | purified SENP8, Z-RLRGG-aminoluciferin cleavage | inhibition, % at 10 µM | 330,000 tested, 1.2% active | AID 2540, 2010; in the data active = inhibition above about 50%
SENP1 FRET inh: human SENP1 catalytic domain inhibitors, primary screen, biochemical, FRET, uHTS | Sentrin-specific protease 1 (Homo sapiens), Q9P0U3 | recombinant SENP1 catalytic domain, CyPet-SUMO1-YPet FRET cleavage | inhibition, % at 10 µM | 360,000 tested, 0.21% active;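 active = inhibition at least 30% at 10 µM, raw YFP signal under a set limit, fluorescence ratio 0.5 to 1.5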;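 note: 0% = enzyme with DMSO and 100% = no enzyme wells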
Target sequence (Q9P0U3 419-644 limits assumed): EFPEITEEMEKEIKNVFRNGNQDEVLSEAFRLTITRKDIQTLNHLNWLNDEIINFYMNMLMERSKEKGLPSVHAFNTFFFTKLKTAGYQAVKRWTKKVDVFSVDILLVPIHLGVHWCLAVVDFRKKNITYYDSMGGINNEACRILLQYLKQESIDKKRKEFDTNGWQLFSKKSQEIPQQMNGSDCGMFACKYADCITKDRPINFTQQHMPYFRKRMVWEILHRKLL
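Test system: human SENP1 catalytic domain; medium: Tris pH 8 buffer plus EDTA, NaCl, BME, BSA, NP40, catalase; incubation: 50 min reaction at room temperature; technique: FRET, CFP and YFP emission; controls: no-enzyme low control and enzyme-plus-DMSO high control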
Apaf-1 inh: inhibitors of human Apaf-1 apoptosome, primary screen, biochemical, DEVD-Rh110 fluorescence, uHTS | Apoptotic protease-activating factor 1 (Homo sapiens), O14727 | reconstituted apoptosome caspase-3 activity | inhibition, % at 20 µM | 330,000 tested, 0.71% active; active = inhibition of at least 40% at 20 µM;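 note: plate controls were DMSO wells for no effect and DEVD-CHO caspase inhibitor wells for full effect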
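Material: biochemical Apaf-1 apoptosome reconstitution. Medium: Hepes buffer, pH 7.5. Also added: cytochrome c activation, bis-DEVD rhodamine 110 substrate. Timing: 30 min compound preincubation, 50 min activation, room temperature. Measured by: rhodamine 110 fluorescence at Ex 480/Em 540 nm.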
SENP8 confirm: SENP8 protease inhibitors, retest, confirmation, biochemical, luminescence, single concentration | 6,200 tested, 40% active | shares compounds with SENP7 inh | Recombinant SENP8, Z-RLRGG-aminoluciferin luminescence, 60 min | AID 488912, 2010 | inhibition, % at 12.5 µM;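 active = mean inhibition across replicates above about 50%, limit read from the data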
SENP6 confirm: SENP6 protease inhibitors, confirmation, biochemical, luminescence, single concentration; inhibition, % at 12.5 µM; AID 488915, 2010; 6,200 tested, 58% active; recombinant SENP6, Z-RLRGG-aminoluciferin luminescence; shares compounds with SENP7 inh
SENP7 confirm: SENP7 protease inhibitors, retest, confirmation, biochemical, luminescence, single concentration; shares compounds with SENP7 inh; recombinant SENP7, Z-RLRGG-aminoluciferin luminescence, 40 min; inhibition, % at 12.5 µM; 6,200 tested, 69% active
Casp3 select: caspase-3 protease inhibitors, confirmation, selectivity assay for SENP inhibitor project, biochemical, single concentration | shares compounds with SENP7 inh | purified caspase-3, Z-DEVD-aminoluciferin luminescence, 60 min | inhibition, % at 12.5 µM | 6,200 tested, 60% active | AID 488918, 2010;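 active = mean inhibition above about 50%, limit read from the data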;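 note: plate controls were enzyme with DMSO for no effect and wells without caspase-3 for full effect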
Target sequence (P42574 28-227 limits assumed): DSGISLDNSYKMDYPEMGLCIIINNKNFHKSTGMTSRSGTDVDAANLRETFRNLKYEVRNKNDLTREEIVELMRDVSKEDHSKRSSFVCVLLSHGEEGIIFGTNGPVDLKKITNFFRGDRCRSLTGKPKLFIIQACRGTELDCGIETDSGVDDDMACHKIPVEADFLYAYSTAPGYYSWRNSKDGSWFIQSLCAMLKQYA
Luc interf: interferes with luciferase luminescence in SENP counter-screen; shares compounds with SENP7 inh; Pre-incubated SENP8/Z-RLRGG-aminoluciferin, luciferase luminescence interference; inhibition, % at 12.5 µM; 6,200 tested, 39% active;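 active = mean inhibition above about 50% when retested at one dose, limit read from the data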;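 note: plate controls were DMSO wells with completed reaction for no effect and substrate without enzyme for full effect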
The depositor's hits bear a star; i = inactive; x = not tested or not shown. The list is not random: actives were taken first. Their share in the collection is about 2.9%.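 Rule for the calls, unless noted: active = mean inhibition above about 50% in the one-dose retest (limit read from the data); inactive = the rest.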

SMILES	SENP7 inh	SENP8 block-1	SENP6 block	SENP8 block-2	SENP1 FRET inh	Apaf-1 inh	SENP8 confirm	SENP6 confirm	SENP7 confirm	Casp3 select	Luc interf
COc1cc(OC)cc(-c2c(Sc3ccccc3)c3cc(-c4ccc(OC)c(OC)c4)ccc3n2C)c1	x	-346.5	x	x	1.0	x	x	x	x	x	x
Cc1ccc(Cl)cc1NC(=O)c1ocnc1C	8.4	12.2	-3.0	-6.7	0.4	-2.8	x	x	x	x	x
COc1cccc(OCc2nc3ccccc3[nH]2)c1	74.4*	25.2	66.7*	65.3*	3.5	14.2	72.7*	72.5*	92.8*	86.2*	75.3*
CN(C)c1ccc(C(=O)/C=C/c2ccccc2)cc1	78.9*	8.7	84.1*	63.1*	19.6	1.5	26.7	17.3	56.5*	29.7	45.4
NS(=O)(=O)c1ccc2nc(NC(=O)Nc3ccccc3F)sc2c1	58.9*	-4.3	75.9*	59.3*	-8.9	11.7	68.9*	71.3*	90.0*	58.3*	76.4*
COC(=O)c1cc(S(=O)(=O)NC2CCC(C)CC2)cn1C (centres undefined)	3.6	9.4	11.1	5.4	-0.5	-10.3	x	x	x	x	x
Cc1ccc(S(=O)(=O)NC(=O)NC2=NC(C)(C)N(c3ccc(Cl)c(Cl)c3)C(N)=N2)cc1	x	6.8	x	x	0.5	x	x	x	x	x	x
COC(=O)c1c(N)sc(C(=O)NCCc2ccccc2)c1C	88.6*	-67.0	87.7*	74.7*	0.1	-9.8	84.6*	82.3*	95.1*	88.6*	84.7*
Fc1cccc(Nc2ncnc3sccc23)c1	-6.7	-9.3	-12.5	-17.3	-76.3	10.7	x	x	x	x	x
Cc1ccc2oc(-c3cccc(N)c3)nc2c1	98.1*	-466.4	96.9*	93.9*	0.6	8.8	-7.5	96.6*	102.5*	94.2*	58.5*
O=Cc1ccc(N2Cc3ccccc3C2)cc1	42.5	-45.4	68.0*	53.9*	0.6	7.4	26.2	54.8*	81.4*	65.5*	12.4
COc1ccc2cc(-c3csc(-c4cccnc4)n3)ccc2c1	67.1*	-133.6	5.3	-13.0	-4.2	-7.0	16.7	12.1	14.6	10.2	-0.5
COc1ccc(-c2cn(Cc3ccc4c(c3)C(=O)c3ccccc3C4=O)nn2)cc1	11.4	16.4	1.0	-7.1	-0.8	0.7	x	x	x	x	x
O=[N+]([O-])c1ccc2nc(-c3ccc(Cl)cc3)[nH]c2c1	63.2*	-385.2	75.3*	53.6*	-4.8	7.5	68.0*	72.3*	86.6*	50.4*	48.6
COc1cccc(C(=O)NCc2ccc3c(c2)OCO3)c1OC	-4.0	18.8	5.3	0.2	-0.7	-14.1	x	x	x	x	x
COc1ccc(C(=O)N2CCOCC2c2cc(C(=O)NCc3ccccc3)no2)cc1 (centres undefined)	x	10.1	x	x	-0.4	x	x	x	x	x	x
O=[N+]([O-])c1cccc(-c2nnc(-c3ccc4c(c3)OCO4)o2)c1	64.8*	-24.1	46.7	26.3	1.5	0.5	15.0	11.9	33.0	44.9	5.2
CC(=O)/C(=C/N(C)C)C(=O)Nc1ccc(Cl)cc1Cl	4.8	1.3	10.3	77.6*	-7.2	5.0	70.2*	65.6*	91.8*	81.4*	77.4*
COC(=O)[C@]12CCCCC=C1N(Cc1cccc3ccccc13)C(=O)[C@H](CC(=O)NCc1cccs1)C2	x	18.7	x	x	-0.6	x	x	x	x	x	x
Cc1ccc(NC(=O)CSc2nc(N)cc(=O)[nH]2)cc1S(=O)(=O)N1CCCCC1	3.7	12.8	-3.7	-0.9	3.9	5.0	x	x	x	x	x
COc1ccc(CC(=O)NCc2ccccc2)cc1	10.0	7.3	-2.3	2.9	1.4	0.9	x	x	x	x	x
O=C(CSc1cn[nH]n1)Nc1ccccc1C(F)(F)F	-11.5	12.4	7.0	-11.7	0.7	8.4	x	x	x	x	x
Nc1nc(=S)c2[nH]cnc2[nH]1	2.2	0.2	13.3	4.0	-1.7	-6.1	x	x	x	x	x
CSc1nsc(/C=C/Nc2ccc(C(=O)O)cc2)c1C#N	2.6	-133.6	58.4*	18.1	-25.4	-1.1	19.1	68.1*	88.6*	56.9*	28.0
CC(=O)Nc1ccc(S(=O)(=O)NC(C)C(=O)NCC(c2ccco2)N(C)C)cc1 (centres undefined)	2.3	-135.5	-5.8	0.0	-32.2	-0.8	x	x	x	x	x
Cc1ccc(SCc2nc3ccccc3[nH]2)cc1	49.1	-66.8	57.2*	20.6	-3.8	-9.9	51.4*	47.3	75.6*	64.5*	56.3*
Cc1cc(C)c2c(N)c(C(=O)Nc3ncc(C)s3)sc2n1	25.7	i	87.3*	71.7*	-20.2	4.4	-25.0	86.0*	99.3*	91.5*	-2.1
Cc1nn(C(C)C(=O)Nc2ccc(Cl)cn2)c(C)c1[N+](=O)[O-] (centres undefined)	79.7*	4.7	-31.3	-4.5	0.7	-21.9	-4.7	1.6	-2.2	-1.7	-0.9
CCOc1ccc2nc(NC(=O)CSc3cn[nH]n3)sc2c1	1.5	10.6	67.0*	14.6	-0.1	5.8	34.7	30.4	50.3*	40.7	48.9
Cc1ccc(/C=C/C(=O)c2c(C)nc3ccccn23)cc1	102.6*	7.0	16.2	-18.2	1.4	14.7	32.4	19.3	32.7	4.8	21.5
